pIC50: −log10 of the molar value. Active and inactive are the calls of the source. The rule behind the calls is not given here.
Legend:
MCF7 [1] = experiment: Induction of apoptosis in human MCF7 cells assessed as early apoptotic cells at 3 uM after 24 hrs using annexin V/PI staining by flow cytometry (reference value: 3.19 %); type: functional
MDA-MB-231 [2] = experiment: Antiproliferative activity against human MDA-MB-231 cells after 72 hrs by MTT assay; type: functional, cell-based; details: MDA-MB-231, 72 h
Procedure, shortened: (§1)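 MCF-7 (ER+ve) and MDA-MB-231 (ER-ve) breast cancer cells were exposed to compound or vehicle. Viability was read by MTT and expressed as % cell death versus vehicle, with 4-hydroxytamoxifen as positive control. IC50 came from three independent experiments, each in triplicate.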

MCF7 [3] = experiment: Cell cycle arrest in human MCF7 cells assessed as decrease in cyclin D1 protein level at 5 uM after 12 to 24 hrs by immunoblotting method; type: functional, cell-based
MCF7 [4] = experiment: Antitumor activity against human MCF7 cells xenografted in athymic nude mouse assessed as reduction in tumor volume at 16 mg/kg/day, po for 21 days measured after 21 days relative to control; type: functional; design: scale not given: the % may be the effect or the level left
MCF7 [5] = experiment: Cell cycle arrest in human MCF7 cells assessed as apoptosis at 5 uM after 24 hrs using propidium iodide staining by flow cytometry (reference value: 0.06 %); type: functional
MDA-MB-231 [6] = experiment: Cell cycle arrest in human MDA-MB-231 cells assessed as accumulation at G2 phase at 1 uM after 24 hrs using propidium iodide staining by flow cytometry (reference value: 18.75 %); type: functional
MCF7 [7] = experiment: Induction of apoptosis in human MCF7 cells assessed as late apoptotic cells at 1 uM after 24 hrs using annexin V/PI staining by flow cytometry (reference value: 6.46 %); type: functional
Procedure, shortened: (§2)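 MCF-7 cells were exposed to vehicle or the indicated compound concentrations for 24 h. Phosphatidylserine exposure was then measured by flow cytometry after staining with FITC-labelled Annexin V and propidium iodide. Apoptotic cell fractions were read from dot plots relative to vehicle.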

MDA-MB-231 [8] = experiment: Cell cycle arrest in human MDA-MB-231 cells assessed as accumulation at G2 phase at 5 uM after 24 hrs using propidium iodide staining by flow cytometry (reference value: 18.75 %); type: functional
MDA-MB-231 [9] = experiment: Antiproliferative activity against human MDA-MB-231 cells after 48 hrs by MTT assay; type: functional, cell-based; details: MDA-MB-231, 48 h; procedure, shortened: as §1
MDA-MB-231 [10] = experiment: Cell cycle arrest in human MDA-MB-231 cells assessed as apoptosis at 3 uM after 24 hrs using propidium iodide staining by flow cytometry (reference value: 0.10 %); type: functional
MCF7 [11] = experiment: Induction of apoptosis in human MCF7 cells assessed as early apoptotic cells at 1 uM after 24 hrs using annexin V/PI staining by flow cytometry (reference value: 3.19 %); type: functional
MCF7 [12] = experiment: Cell cycle arrest in human MCF7 cells assessed as increase in p27 protein level at 5 uM after 12 to 24 hrs by immunoblotting method; type: functional, cell-based
MCF7 [13] = experiment: Cell cycle arrest in human MCF7 cells assessed as decrease in cyclin D1 mRNA level at 1 to 5 uM after 12 hrs by QRT-PCR method; type: functional, cell-based
Vero = experiment: Cytotoxicity against african green monkey Vero cells after 24 hrs by MTT assay; type: cell-based; details: chlorocebus sabaeus
Procedure, shortened: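 Vero, HEK-293 and primary rat calvarial osteoblasts were given vehicle or a range of concentrations for 24 h. Cell death was expressed as % relative to vehicle.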

MCF7 [14] = experiment: Induction of apoptosis in human MCF7 cells assessed as PARP cleavage after 6 to 24 hrs by densitometry; type: functional, cell-based
Procedure, shortened: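 Lysates from treated MCF-7 cells were immunoblotted for PARP, and cleaved PARP was quantified by densitometry. Data are mean ± SEM of three independent experiments.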

MCF7 [15] = experiment: Cell cycle arrest in human MCF7 cells assessed as increase in p21 mRNA level at 1 to 5 uM after 12 hrs by QRT-PCR method; type: functional, cell-based
MCF7 [16] = experiment: Induction of apoptosis in human MCF7 cells assessed as reduction in cell viability at 5 uM after 24 hrs by MTT assay in presence of zVAD-FMK; type: functional, cell-based
MCF7 [17] = experiment: Cell cycle arrest in human MCF7 cells assessed as accumulation at G2 phase at 1 uM after 24 hrs using propidium iodide staining by flow cytometry (reference value: 7.46 %); type: functional
MCF7 [18] = experiment: Antiproliferative activity against human MCF7 cells after 48 hrs by MTT assay; type: functional, cell-based; details: MCF7, 48 h; procedure, shortened: as §1
MCF7 [19] = experiment: Cell cycle arrest in human MCF7 cells assessed as apoptosis at 1 uM after 24 hrs using propidium iodide staining by flow cytometry (reference value: 0.06 %); type: functional
MCF7 [20] = experiment: Induction of apoptosis in human MCF7 cells assessed as caspase-3 cleavage at 5 uM after 3 hrs by immunoblotting method; type: functional, cell-based
MDA-MB-231 [21] = experiment: Cell cycle arrest in human MDA-MB-231 cells assessed as accumulation at S phase at 3 uM after 24 hrs using propidium iodide staining by flow cytometry (reference value: 28.59 %); type: functional
MCF7 [22] = experiment: Cell cycle arrest in human MCF7 cells assessed as accumulation at G2 phase at 3 uM after 24 hrs using propidium iodide staining by flow cytometry (reference value: 7.46 %); type: functional
MDA-MB-231 [23] = experiment: Cell cycle arrest in human MDA-MB-231 cells assessed as accumulation at G1 phase at 5 uM after 24 hrs using propidium iodide staining by flow cytometry (reference value: 52.67 %); type: functional
MCF7 [24] = experiment: Cell cycle arrest in human MCF7 cells assessed as accumulation at G1 phase at 1 uM after 24 hrs using propidium iodide staining by flow cytometry (reference value: 67.73 %); type: functional
MDA-MB-231 [25] = experiment: Antiproliferative activity against human MDA-MB-231 cells after 24 hrs by MTT assay; type: functional, cell-based; details: MDA-MB-231, 24 h; procedure, shortened: as §1
MCF7 [26] = experiment: Induction of apoptosis in human MCF7 cells assessed as late apoptotic cells at 5 uM after 24 hrs using annexin V/PI staining by flow cytometry (reference value: 6.46 %); type: functional; procedure, shortened: as §2
MCF7 [27] = experiment: Antiproliferative activity against human MCF7 cells after 24 hrs by MTT assay; type: functional, cell-based; details: MCF7, 24 h; procedure, shortened: as §1
MCF7 [28] = experiment: Cell cycle arrest in human MCF7 cells assessed as apoptosis at 3 uM after 24 hrs using propidium iodide staining by flow cytometry (reference value: 0.06 %); type: functional
MDA-MB-231 [29] = experiment: Cell cycle arrest in human MDA-MB-231 cells assessed as accumulation at G2 phase at 3 uM after 24 hrs using propidium iodide staining by flow cytometry (reference value: 18.75 %); type: functional
MCF7 [30] = experiment: Induction of apoptosis in human MCF7 cells assessed as reduction in mitochondrial membrane potential at 1 to 5 uM after 12 hrs by Jc-1 staining-based flow cytometry; type: functional, cell-based
MCF7 [31] = experiment: Cell cycle arrest in human MCF7 cells assessed as accumulation at G1 phase at 3 uM after 24 hrs using propidium iodide staining by flow cytometry (reference value: 67.73 %); type: functional
MCF7 [32] = experiment: Induction of apoptosis in human MCF7 cells assessed as phosphatidylserine exposure after 24 hrs using annexin V/PI staining by flow cytometry; type: functional, cell-based; procedure, shortened: as §2
MCF7 [33] = experiment: Cell cycle arrest in human MCF7 cells assessed as accumulation at S phase at 5 uM after 24 hrs using propidium iodide staining by flow cytometry (reference value: 24.81 %); type: functional
[34] = Safety index, ratio of IC50 for HEK293 cells to IC50 for human MCF7 cells; type: toxicity, cell-based; details: HEK293 cells versus MCF7 cells, read-out: Ratio IC50
Procedure, shortened: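 Cell death was assessed by MTT assay after 72 h exposure. The ratio was calculated as the HEK-293 IC50 divided by the MCF-7 EC50.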

Cc1ccc(S(=O)(=O)N2Cc3ccccc3OC[C@@H]2Cc2ccc(OCCN3CCCCCC3)cc2)cc1.Cl
Activity (MCF7 [1]): 20.74% | pIC50 (MDA-MB-231 [2]): 5.34 | Activity (MCF7 [3]): Active | Activity (MCF7 [4]): 50% | Activity (MCF7 [5]): 2.86% | Activity (MDA-MB-231 [6]): 7.46% | Activity (MCF7 [7]): 20.15% | Activity (MDA-MB-231 [8]): 6.48% | pIC50 (MDA-MB-231 [9]): 5.26 | Activity (MDA-MB-231 [10]): 3.61% | Activity (MCF7 [11]): 15.13% | Activity (MCF7 [12]): Active | Activity (MCF7 [13]): Active | Activity (Vero): Non-toxic | Activity (MCF7 [14]): Dose-dependent effect | Activity (MCF7 [15]): Active | Activity (MCF7 [16]): Active | Activity (MCF7 [17]): 6.97% | pIC50 (MCF7 [18]): 5.45 | Activity (MCF7 [19]): 2.59% | Activity (MCF7 [20]): Active | Activity (MDA-MB-231 [21]): 18.64% | Activity (MCF7 [22]): 6.86% | Activity (MDA-MB-231 [23]): 75.82% | Activity (MCF7 [24]): 74.1% | pIC50 (MDA-MB-231 [25]): 5.14 | Activity (MCF7 [26]): 35.77% | pIC50 (MCF7 [27]): 5.17 | Activity (MCF7 [28]): 0.52% | Activity (MDA-MB-231 [29]): 8.08% | Activity (MCF7 [30]): Active | Activity (MCF7 [31]): 86.96% | Activity (MCF7 [32]): Dose-dependent effect | Activity (MCF7 [33]): 7.34% | selectivity ratio [34]: 16.4

Reference: ChEMBL document CHEMBL3091313, “Amino acids derived benzoxazepines: design, synthesis and antitumor activity” (Bioorg Med Chem Lett, 2013)
